An excerpt weighted towards active compounds, which were near 1.9% of everything screened.
CHRM4 agonist: human M4 muscarinic receptor agonists, primary screen, CHO-K1 cells, Fluo-8 calcium fluorescence | activation, % at 3 µM | 360,000 compounds, 0.14% hits | CHO-K1 hM4/Gqi5; vehicle 0%, full acetylcholine response 100% | Muscarinic acetylcholine receptor M4 (Homo sapiens), P08173;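 active = activation above the run mean over all test wells plus 3 SD, cut at about 32% in these data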;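 also: peak over basal fluorescence ratio per well then scaled between controls; 0% = DMSO wells and 100% = acetylcholine at EC100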
M5 antag: human M5 muscarinic receptor antagonists, primary screen, CHO cells, Fluo-8 calcium fluorescence; Muscarinic acetylcholine receptor M5 (Homo sapiens), P08912; CHO-hM5 cells, ACh EC80; inhibition, % at 3 µM; 360,000 compounds, 0.59% hits; AID 624040, 2012;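 active = inhibition above a per-plate cutoff, the mean of that plate's test compounds plus 3 SD, cut at about 27% in these data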;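 also: 0% = acetylcholine EC80 with DMSO and 100% = DMSO without agonist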
Target sequence (P08912 whole entry, looked up): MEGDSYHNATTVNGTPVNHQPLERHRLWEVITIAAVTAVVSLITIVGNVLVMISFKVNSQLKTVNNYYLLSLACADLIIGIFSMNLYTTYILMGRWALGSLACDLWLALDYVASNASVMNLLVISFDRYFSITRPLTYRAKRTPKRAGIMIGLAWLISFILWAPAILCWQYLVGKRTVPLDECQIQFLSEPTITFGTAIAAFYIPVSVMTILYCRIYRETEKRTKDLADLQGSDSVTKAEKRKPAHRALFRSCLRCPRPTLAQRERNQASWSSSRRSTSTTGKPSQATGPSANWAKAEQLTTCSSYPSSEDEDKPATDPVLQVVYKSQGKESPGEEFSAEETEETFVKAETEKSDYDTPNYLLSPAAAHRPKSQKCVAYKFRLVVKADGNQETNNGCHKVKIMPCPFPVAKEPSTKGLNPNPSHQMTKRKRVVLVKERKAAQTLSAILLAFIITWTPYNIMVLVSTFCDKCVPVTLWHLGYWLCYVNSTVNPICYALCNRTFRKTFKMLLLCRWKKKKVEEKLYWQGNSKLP
CHRM4 PAM: human M4 muscarinic receptor positive allosteric modulators, primary screen, CHO-K1 cells, Fluo-8 calcium fluorescence; Muscarinic acetylcholine receptor M4 (Homo sapiens), P08173; CHO-K1 hM4/Gqi5, ACh EC20; 0% = ACh EC20, 100% = maximal ACh; activation, % at 3 µM; 360,000 compounds, 0.4% hits; AID 624126, 2012;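 active = activation above its plate's cutoff, the mean activation of sample wells plus 3 SD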
M4 antag: human M4 muscarinic receptor antagonists, primary screen, CHO cells, Fluo-8 calcium fluorescence; CHO-hM4 cells, ACh EC80; inhibition, % at 3 µM; 360,000 compounds, 0.73% hits; AID 624125, 2012;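 active = inhibition above its plate's cutoff, the mean inhibition of sample wells plus 3 SD, cut at about 27% in these data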;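 also: 0% = acetylcholine EC80 with DMSO and 100% = DMSO without agonist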
M5 ag: human M5 muscarinic receptor agonists, primary screen, CHO-K1 cells, Fluo-8 calcium fluorescence; activation, % at 3 µM; CHO-K1 hM5 cells; 0% DMSO wells, 100% maximal acetylcholine response; AID 624037, 2012; Muscarinic acetylcholine receptor M5 (Homo sapiens), P08912; 360,000 compounds, 0.19% hits;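 active = activation above the run's mean over test compounds plus 3 SD, cut at about 23% in these data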;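 also: signal is peak over basal fluorescence ratio across the kinetic read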
CHRM5 PAM: human M5 muscarinic receptor positive allosteric modulators, primary screen, CHO-K1 cells, Fluo-8 calcium fluorescence | Muscarinic acetylcholine receptor M5 (Homo sapiens), P08912 | 360,000 compounds, 0.3% hits | AID 624038, 2012 | CHO-K1 hM5, ACh EC20 PAM; 0% = ACh EC20, 100% = ACh EC100 | activation, % at 3 µM;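 active = activation above the run cutoff, the mean activation of all test compounds plus 3 SD, cut at about 18% in these data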
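Replicates: One well per compound, no replicates | System: Human M5 receptor in CHO-K1 cells | Benchmarks: Low control EC20 acetylcholine (0%), high control EC100 acetylcholine (100%) | Probe or stimulus: Acetylcholine, EC20 level | Times: Fluo-8 loading 80 min at 37 °C plus 30 min room temperature | Signal: Intracellular calcium via Fluo-8 fluorescence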
Starred values were filed as active, the others as inactive.

SMILES	CHRM4 agonist	M5 antag	CHRM4 PAM	M4 antag	M5 ag	CHRM5 PAM
Nc1c(C(=O)NCc2ccccc2)nnn1Cc1ccccc1	6	9	4	-11	8	-1
COc1ccccc1/C=[N+](\[O-])C1SC(=S)N(C)C1(C)C (stereo not drawn)	0	-2	4	-5	-10	6
Cc1ccc(C)c(OCCn2cc(C(=O)O)c3ccccc32)c1	17	23	0	1	1	-9
CC(C)(c1ccc(O)c([N+](=O)[O-])c1)c1ccc(O)c([N+](=O)[O-])c1	2	11	8	-15	-4	-15
CCOc1ccc(NC(=O)NNC(=O)COc2ccc3ccccc3c2)cc1	1	22	1	-5	2	34*
Cc1ccc(NC2CCCN(C(=O)C3CCCCC3)C2)cc1C (stereo not drawn)	0	-14	-2	6	3	21*
Cc1cc(Cn2nnc3ccccc32)c(O)c(C(C)(C)C)c1	11	18	-4	16	-3	-26
COCCN(CC(=O)Nc1ccccc1C(F)(F)F)C(=O)/C=C/c1cc(Cl)c2c(c1)OCCO2	0	3	12	-9	1	5
O=C(NN1C(=O)C2C(c3ccccc3)C=CC(c3ccccc3)C2C1=O)c1cccc(Br)c1 (stereo not drawn)	20	37*	-17	16	-7	-20
CCN1CCN(Cc2ccc(NC(=O)Nc3ccccc3)cc2)CC1	1	-3	1	-12	-2	-4
CCOc1ccc(NS(=O)(=O)c2csc(C(N)=O)c2)cc1	1	4	0	-3	-1	-1
Cc1ccc(NC(=O)c2ccc3c(c2)C(=O)N(c2cc(C)ccc2C)C3=O)nc1	1	-11	10	-12	-1	6
N#Cc1c(C(F)(F)F)cc(-c2ccco2)nc1SCc1ccncc1	16	26	-7	25	0	-5
COc1cc(NC(=O)CN(C)S(=O)(=O)c2ccc(C)cc2)cc(OC)c1	2	-6	18*	-8	-12	5
CC(=O)Nc1sc2c(c1C(c1ccccc1Cl)N1CCN(CCO)CC1)CCCC2 (stereo not drawn)	6	65*	-15	11	-5	-25
CCCCCNCc1ccc(Cl)cc1	1	19	9	-8	-5	-1
Cc1noc(C)c1S(=O)(=O)Nc1ccc(C(=O)N2CCN(c3cccc(Cl)c3)CC2)cc1	35*	27*	-6	6	7	-21
CCCC(=O)Nn1cnc2c(c1=O)C1(CCCCC1)Cc1ccccc1-2	0	6	-3	4	-6	-3
Cc1ccc2cc(C=O)c(Cl)nc2c1	0	-8	13	-5	-3	-5
Cc1ccc(NC(=O)c2nc(S(=O)(=O)Cc3ccccc3)ncc2Cl)cc1	3	12	-8	46*	-5	-4
O=C(O)c1ccc(NC(=S)NC(=O)c2cccc(COc3ccccc3)c2)cc1	0	12	-2	-9	2	-5
CC1CC(=O)Nc2ccccc2N1C(=O)COc1cc(Cl)ccc1Cl (stereo not drawn)	1	-8	12	-17	-1	3
CN1CCN(S(=O)(=O)c2cccc(C(=O)N(C)CC(=O)Nc3ccc(F)c(F)c3F)c2)CC1	1	-6	4	-3	-4	5
CCC(=O)N1CCN(C(=O)c2ccccc2)CC1	0	-2	-16	75*	1	-10
O=C(NCC(NS(=O)(=O)OCC(Cl)(Cl)Cl)c1ccccc1)C(F)(F)F (stereo not drawn)	3	6	5	-2	5	-5
SMILES	CHRM4 agonist	M5 antag	CHRM4 PAM	M4 antag	M5 ag	CHRM5 PAM
O=[N+]([O-])c1c(Nc2ccccc2O)ccc2nonc12	2	-5	-8	8	-2	3
Cc1cccc(N2C(=O)c3cccc4c(N(C)CCO)ccc(c34)C2=O)c1	38*	23	-25	21	42*	-17
Cc1ccccc1NC(=O)CSc1[nH]c(=O)cc(C)c1C#N	3	-3	-2	-1	5	3
O=C1CC2(CCN(C(=O)c3ccc(F)cc3)CC2)Oc2ccccc21	2	1	-1	1	2	-1
COc1ccc(Oc2c(OC)cc([N+](=O)[O-])c3ncccc23)cc1	0	7	-1	-8	5	-3
Cc1cnc(NC(=O)C2CCC(C(C)(C)C)CC2)s1 (stereo not drawn)	1	3	1	1	0	8
Cc1ccc(OCCCCn2ccnc2C)c(C)c1	13	7	-8	-7	-12	-17
CCOC(=O)CN(Cc1sccc1C)C(=O)Nc1ccc(OC)cc1OC	1	0	-5	13	0	-1
Cc1sc(NC(=S)NC(=O)c2ccco2)c(C(N)=O)c1C	13	31*	-6	1	1	-19
O=C(NNC(=O)c1cccs1)c1ccco1	1	7	7	2	2	21*
COc1ccc(C2Nc3cc(OC)ccc3-n3cccc32)cc1 (stereo not drawn)	2	4	17*	-19	2	13
O=C(Nc1cnn(Cc2ccc(Cl)cc2Cl)c1)c1cc(-c2cccs2)on1	1	-3	31*	5	5	3
CSc1ccc(CN2CCC(Oc3ccc(C(=O)N4CCCC4)cc3)CC2)cc1	0	8	-19	29*	-9	-8
Cc1ccc(NC2SC(=O)N(Cc3cccc(C(=O)O)c3)C2=O)cc1 (stereo not drawn)	0	-1	1	-5	-1	23*
CC(C)Cn1c(NCCN(C)C)nc2c1c(=O)[nH]c(=O)n2C	0	4	6	0	-1	-2
Cc1ccc(S(=O)(=O)NC(=O)NC2=NC(C)(C)N(c3ccc(Cl)c(Cl)c3)C(N)=N2)cc1	-1	-4	1	1	-2	1
CC1(C(=O)Nc2cccc(NS(C)(=O)=O)c2)Cc2c(-c3cccc(C(N)=O)c3)ccnc2O1 (stereo not drawn)	0	-2	3	-7	0	0
CCCCn1c(C)cc(C)c(S(=O)(=O)c2ccccc2C)c1=O	-1	2	-1	-5	-12	1
